Columns and labels:
Homo sapiens [1] = test: Toxicity in patient with cutaneous leishmaniasis assessed as mild to moderate gastrointestinal side-effect at […], po three times a day for 28 days; format: organism-based; set-up: route oral; settings: in vivo, 672 h
Homo sapiens [2] = test: Plasma concentration in patient with cutaneous leishmaniasis at […], po three times a day measured after 22 to 28 days by LC-MS/MS assay; format: ADME, organism-based; set-up: route oral; settings: in vivo
Procedure, shortened: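 31 cutaneous leishmaniasis patients given miltefosine 150 mg/day for 28 days. Venous EDTA blood was spun at about 23,100 × g, 4°C, 15 min, and plasma stored at ≤−20°C. Analysis was solid-phase extraction of 250 μl plasma, then isocratic C18 LC-MS/MS; range 4–2,000 ng/ml, higher samples diluted in blank plasma. Sampling windows: days 178–202, days 22–28.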

[3] = Terminal half life in patient with cutaneous leishmaniasis at 2.5 mg/kg, po once a day measured after 6 to 8 days by LC-MS/MS assay; format: ADME, organism-based; set-up: dose 2.5 mg/kg, route oral; settings: human, in vivo
[4] = Terminal half life in patient with leishmaniasis at […], po three times a day for 28 days by LC-MS/MS assay; format: ADME, organism-based; set-up: route oral; settings: human, in vivo
Procedure, shortened: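 Population pharmacokinetic fit in NONMEM of 382 plasma concentrations (LC-MS/MS, LLOQ 4 ng/ml) from 31 patients on 150 mg/day for 28 days, sampled up to day 202. Nested models were compared by objective function with the log likelihood ratio test and checked with observed-versus-predicted and conditional weighted residual plots; a two-compartment model was used for the terminal half-life.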

Homo sapiens [5] = organism: Homo sapiens; test: Plasma concentration in patient with cutaneous leishmaniasis measured after 178 to 202 days by LC-MS/MS assay; settings: in vivo
Homo sapiens [6] = test: Renal toxicity in patient with cutaneous leishmaniasis assessed as mild elevation of creatinine at […], po three times a day for 28 days; format: organism-based; set-up: route oral; settings: in vivo, 672 h
Homo sapiens [7] = test: Hepatotoxicity in patient with cutaneous leishmaniasis assessed as mild elevation of aspartate aminotransferase at […], po three times a day for 28 days; format: toxicity, organism-based; set-up: route oral; settings: in vivo, 672 h
Homo sapiens [8] = test: Hepatotoxicity in patient with cutaneous leishmaniasis assessed as mild elevation of alanine aminotransferase at […], po three times a day for 28 days; format: toxicity, organism-based; set-up: route oral; settings: in vivo, 672 h
[9] = Cmax in serum of patient with cutaneous leishmaniasis at 2.5 mg/kg, po once a day for 23 days by LC-MS/MS assay; format: ADME, organism-based; set-up: dose 2.5 mg/kg, route oral; settings: human
Homo sapiens [10] = test: Toxicity in patient with cutaneous leishmaniasis assessed as mild to moderate fatigue at […], po three times a day for 28 days; format: organism-based; set-up: route oral; settings: in vivo, 672 h

Activity (Homo sapiens [2]): 30800 ng/mL
half-life [3]: 6.25 days
half-life [4]: 30.9 days
Activity (Homo sapiens [5]): 17.5 ng/mL
Cmax [9]: 70 µg/mL
Structure (SMILES): CCCCCCCCCCCCCCCCOP(=O)([O-])OCC[N+](C)(C)C [MILTEFOSINE]
Activity (Homo sapiens [1]): Toxic
Activity (Homo sapiens [6]): Toxic
Activity (Homo sapiens [7]): Toxic
Activity (Homo sapiens [8]): Toxic
Activity (Homo sapiens [10]): Toxic
